Experimental data: ChEMBL document CHEMBL1155455
Calls of active or inactive are those of the source. The rule behind the calls is not given here.

How the values were obtained:
[1] = system: Rattus norvegicus; assay: Antidiuretic activity in sc dosed Sprague-Dawley rat assessed as inhibition of U50488-induced urine output administered immediately after water loading measured after 5 hrs on week 1; type: functional, organism-based
How it was run: (§1)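 Adult male Sprague-Dawley rats, groups of four. […] Urine collected hourly for 5 h in metabolic chambers, at week 0 and week 1 without redosing. Analysis by repeated-measures ANOVA and Dunnett's test.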

[2] = system: Rattus norvegicus; assay: Antidiuretic activity in sc dosed Sprague-Dawley rat assessed as inhibition of U50488-induced urine output administered immediately after water loading measured 5 hrs after first dose; type: functional, organism-based; how it was run: as §1

Row | Structure (SMILES) | Activity [1] | Activity [2]
1 | CC(C)[C@@H](CN1CC[C@@](C)(c2cccc(O)c2)[C@@H](C)C1)NC(=O)[C@@H]1CCc2cc(O)ccc2C1 | inactive | Dose-dependent effect
2 | CC(C)[C@@H](CN1CC[C@@](C)(c2cccc(O)c2)[C@@H](C)C1)NC(=O)[C@H]1Cc2ccc(O)cc2CN1 | Dose-dependent effect | Dose-dependent effect
